Target: T1, OR5K1 (Homo sapiens) (UniProt Q8NHB7)
T1 sequence (whole entry): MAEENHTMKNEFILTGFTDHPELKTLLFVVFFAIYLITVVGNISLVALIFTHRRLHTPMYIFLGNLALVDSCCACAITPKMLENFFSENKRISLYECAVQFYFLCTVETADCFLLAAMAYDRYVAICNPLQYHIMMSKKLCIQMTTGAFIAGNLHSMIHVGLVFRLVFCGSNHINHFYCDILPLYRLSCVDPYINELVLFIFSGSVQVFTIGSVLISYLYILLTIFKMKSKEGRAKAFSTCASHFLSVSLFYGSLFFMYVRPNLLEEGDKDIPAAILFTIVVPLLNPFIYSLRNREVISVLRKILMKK
Settings: stereoisomer not certain
How it was run: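 Each entry records the cell line, G-protein, co-transfected protein and tags used. Methods varied with the source, often transient luciferase assays in mammalian cell lines. A receptor–molecule pair is called responsive (active) if the original authors judged its signal statistically different from baseline and non-responsive (inactive) otherwise.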

Odorant receptor agonist call, inactive:
CSCCC=O
C=C(C)C1CC=C(C)CC1 (centres undefined)
CCCSSSCCC
CCCCCC(C)O (centres undefined)
C=CC(=O)CC=CCC
CCCCCCCC1CCCC(=O)O1 (centres undefined)
CCCC=CC=O
CCC(=O)O
CCOC(C)=O
CCCCCCOC(C)=O
OCCc1ccccc1
CCOC(=O)CCC(C)C
COc1cccc(OC)c1O
CCCCCCCCCC(=O)[O-].[H+]
CCc1cnc(C)c(C)n1
CC(=O)OCCc1ccccc1
CCCCC1CCC(=O)O1 (centres undefined)
CCOC(=O)C=Cc1ccccc1
CCCCC(=O)OCC
CCc1ccc(O)cc1
CCOC(=O)C(C)C
CC(C)c1ccc(C=O)cc1
C=CC(=O)CC
CCCSSSC
CCCC(=O)OC
CCOC(=O)CC(C)C
CC(=O)O
CCCCCCCCC1CCC(=O)O1 (centres undefined)
C=CC(O)CCCCC (centres undefined)
CC(=O)OCCC(C)C
CCCCCCO
CCC=O
CCCC(O)CC(=O)OCC (centres undefined)
CC(=O)c1ccc(C)cc1
CCCCCC(=O)OCC
COc1ccc(C)cc1O
CCC=CCCOC(C)=O
Cc1occc(=O)c1O
CCOC(=O)C(C)CC (centres undefined)
